ChEMBL document CHEMBL1141748, “Nocardimicins A, B, C, D, E, and F, siderophores with muscarinic M3 receptor inhibiting activity from Nocardia sp. TP-A0674” (J Nat Prod, 2005)

Key:
[1] = target: Muscarinic acetylcholine receptor M3 (Homo sapiens, UniProt P20309); assay: Displacement of [3H]NMS from human muscarinic M3 receptor expressed in insect Sf9 cells
Summary of the method: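 Competition binding used Sf9 membranes stably expressing human M3, incubated with 0.29 nM [3H]-NMS (assay Kd 0.078 nM, Bmax 3.2 pmol/mg protein) in 50 mM Tris-HCl, 10 mM MgCl2, 1 mM EDTA, pH 7.4, 25 °C, 1 h. Nonspecific binding was set with 1 µM atropine. IC50 was taken from competition curves and converted to apparent Ki by Cheng-Prusoff.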

[2] = target: T1, Muscarinic acetylcholine receptor M2 (Homo sapiens, UniProt P08172); assay: Binding affinity to human muscarinic M2 receptor expressed in insect Sf9 cells
T1 sequence (P08172 whole entry): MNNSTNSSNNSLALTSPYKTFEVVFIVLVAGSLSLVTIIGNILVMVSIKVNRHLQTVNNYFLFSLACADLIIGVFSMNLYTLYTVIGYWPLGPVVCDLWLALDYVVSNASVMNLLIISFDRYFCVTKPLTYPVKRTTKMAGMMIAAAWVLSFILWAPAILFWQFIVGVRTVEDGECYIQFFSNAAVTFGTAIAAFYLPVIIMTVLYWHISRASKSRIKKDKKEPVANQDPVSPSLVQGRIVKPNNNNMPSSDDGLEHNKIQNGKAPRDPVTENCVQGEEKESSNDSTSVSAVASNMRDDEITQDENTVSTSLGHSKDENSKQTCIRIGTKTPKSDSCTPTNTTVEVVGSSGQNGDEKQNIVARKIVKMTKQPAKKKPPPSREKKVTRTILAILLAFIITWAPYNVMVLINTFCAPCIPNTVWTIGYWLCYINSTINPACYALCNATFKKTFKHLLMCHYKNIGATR
Summary of the method: (§1)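 Membranes from Sf9 insect cells stably expressing the human receptor were incubated with 0.29 nM [3H]-NMS in 50 mM Tris-HCl, 10 mM MgCl2, 1 mM EDTA, pH 7.4, for 1 h at 25 °C. Nonspecific binding was defined with 1 µM atropine. IC50 was taken from competition curves and converted to apparent Ki by Cheng-Prusoff.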

[3] = target: T2, Muscarinic acetylcholine receptor M4 (Homo sapiens, UniProt P08173); assay: Binding affinity to human muscarinic M4 receptor expressed in insect Sf9 cells; summary of the method: as §1
T2 sequence (P08173 whole entry): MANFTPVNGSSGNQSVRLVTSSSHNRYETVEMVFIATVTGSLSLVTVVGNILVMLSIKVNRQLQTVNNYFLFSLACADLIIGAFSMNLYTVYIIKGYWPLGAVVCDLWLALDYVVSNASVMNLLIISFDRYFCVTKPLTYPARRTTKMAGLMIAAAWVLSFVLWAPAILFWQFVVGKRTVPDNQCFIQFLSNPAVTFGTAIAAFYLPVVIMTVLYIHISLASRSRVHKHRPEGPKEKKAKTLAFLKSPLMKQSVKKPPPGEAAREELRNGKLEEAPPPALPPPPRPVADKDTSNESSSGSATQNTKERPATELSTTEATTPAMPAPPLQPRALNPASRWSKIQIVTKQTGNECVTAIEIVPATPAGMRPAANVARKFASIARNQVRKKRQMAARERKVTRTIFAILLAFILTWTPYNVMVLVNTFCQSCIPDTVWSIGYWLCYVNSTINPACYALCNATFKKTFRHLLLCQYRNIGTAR

[4] = target: T3, Muscarinic acetylcholine receptor M1 (Homo sapiens, UniProt P11229); assay: Binding affinity to human muscarinic M1 receptor expressed in insect Sf9 cells; summary of the method: as §1
T3 sequence (P11229 whole entry): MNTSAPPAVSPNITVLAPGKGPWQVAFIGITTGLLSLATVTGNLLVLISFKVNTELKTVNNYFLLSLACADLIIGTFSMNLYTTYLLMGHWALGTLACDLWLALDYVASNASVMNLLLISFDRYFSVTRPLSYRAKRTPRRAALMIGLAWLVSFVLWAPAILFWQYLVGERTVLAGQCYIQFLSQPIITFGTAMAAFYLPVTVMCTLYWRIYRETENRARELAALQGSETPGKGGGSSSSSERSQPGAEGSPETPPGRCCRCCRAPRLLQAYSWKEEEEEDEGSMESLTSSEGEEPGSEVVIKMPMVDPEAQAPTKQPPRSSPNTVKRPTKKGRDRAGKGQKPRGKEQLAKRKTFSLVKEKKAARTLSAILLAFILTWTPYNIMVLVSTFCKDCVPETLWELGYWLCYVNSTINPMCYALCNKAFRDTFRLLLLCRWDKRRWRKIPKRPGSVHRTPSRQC

[5] = target: T4, Muscarinic acetylcholine receptor M5 (Homo sapiens, UniProt P08912); assay: Binding affinity to human muscarinic M5 receptor expressed in insect Sf9 cells; summary of the method: as §1
T4 sequence (P08912 whole entry): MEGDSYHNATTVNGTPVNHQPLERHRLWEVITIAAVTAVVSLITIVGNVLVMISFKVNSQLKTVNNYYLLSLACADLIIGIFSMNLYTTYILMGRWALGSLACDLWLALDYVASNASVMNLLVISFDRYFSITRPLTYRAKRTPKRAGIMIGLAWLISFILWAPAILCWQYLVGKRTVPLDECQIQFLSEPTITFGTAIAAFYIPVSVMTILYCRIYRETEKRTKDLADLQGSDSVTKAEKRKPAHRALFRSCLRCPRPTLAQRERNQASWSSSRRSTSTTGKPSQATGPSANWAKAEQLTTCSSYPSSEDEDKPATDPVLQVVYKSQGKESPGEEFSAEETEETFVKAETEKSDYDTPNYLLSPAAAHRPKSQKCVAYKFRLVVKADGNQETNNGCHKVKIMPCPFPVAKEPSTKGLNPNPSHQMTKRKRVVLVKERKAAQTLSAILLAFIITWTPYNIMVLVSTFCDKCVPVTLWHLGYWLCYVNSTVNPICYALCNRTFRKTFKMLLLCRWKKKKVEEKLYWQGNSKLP

Sequence of Muscarinic acetylcholine receptor M3 (P20309 whole entry): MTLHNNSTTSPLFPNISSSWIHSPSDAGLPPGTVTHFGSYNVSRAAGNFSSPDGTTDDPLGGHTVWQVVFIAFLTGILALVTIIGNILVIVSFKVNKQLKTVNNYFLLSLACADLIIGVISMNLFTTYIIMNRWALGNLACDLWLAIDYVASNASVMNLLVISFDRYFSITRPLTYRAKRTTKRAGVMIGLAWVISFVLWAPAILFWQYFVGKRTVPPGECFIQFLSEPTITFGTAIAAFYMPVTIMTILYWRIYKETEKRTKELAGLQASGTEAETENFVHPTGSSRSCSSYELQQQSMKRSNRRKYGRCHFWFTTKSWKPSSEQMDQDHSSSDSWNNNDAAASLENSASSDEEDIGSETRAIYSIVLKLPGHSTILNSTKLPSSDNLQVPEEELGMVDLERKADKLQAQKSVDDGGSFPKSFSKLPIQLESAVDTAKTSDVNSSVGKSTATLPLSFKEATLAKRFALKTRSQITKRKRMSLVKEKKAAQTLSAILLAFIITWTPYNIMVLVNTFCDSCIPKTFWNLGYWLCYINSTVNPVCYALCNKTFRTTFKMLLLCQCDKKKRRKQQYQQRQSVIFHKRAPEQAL

Compound | IC50 [1] | Ki [1] | other results
CCCCCCCCCCCCCCCC(OC(=O)C(CCCCN(O)C(C)=O)NC(=O)c1coc(-c2ccccc2O)n1)C(C)C(=O)NC1CCCCN(O)C1=O (stereo not given) [NOCARDIMICIN F] | 6290 nM | 1330 nM | –
CCCCCCCCCCCCCC(OC(=O)C(CCCCN(O)C(C)=O)NC(=O)c1coc(-c2ccccc2O)n1)C(C)C(=O)NC1CCCCN(O)C1=O (stereo not given) [NOCARDIMICIN D] | 1100 nM | 230 nM | –
CCCCCCCCCC(OC(=O)C(CCCCN(O)C(C)=O)NC(=O)c1coc(-c2ccccc2O)n1)C(C)C(=O)NC1CCCCN(O)C1=O (stereo not given) [NOCARDIMICIN A] | 5890 nM | 1250 nM | –
CCCCCCCCCCCCCC(OC(=O)C(CCCCN(O)C(C)=O)NC(=O)c1coc(-c2ccccc2O)n1)C(C)C(=O)NC1CCCCNC1=O (stereo not given) [NOCCARDIMICIN E] | 4560 nM | 970 nM | –
CCCCCCCCCCCC(OC(=O)C(CCCCN(O)C(C)=O)NC(=O)c1coc(-c2ccccc2O)n1)C(C)C(=O)NC1CCCCNC1=O (stereo not given) [NOCARDIMICIN C] | 4700 nM | 1000 nM | –
CCCCCCCCCCCC(OC(=O)C(CCCCN(O)C(C)=O)NC(=O)c1coc(-c2ccccc2O)n1)C(C)C(=O)NC1CCCCN(O)C1=O (stereo not given) [NOCARDIMICIN B] | 630 nM | 130 nM | IC50 [2]: 1780 nM; Ki [2]: 630 nM; IC50 [3]: 1040 nM; Ki [3]: 140 nM; IC50 [4]: 2030 nM; Ki [4]: 490 nM; IC50 [5]: 1640 nM; Ki [5]: 1180 nM
